Laboratory results published in ChEMBL document CHEMBL1629690, “Development of hexadecyloxypropyl tenofovir (CMX157) for treatment of infection caused by wild-type and nucleoside/nucleotide-resistant HIV” (Antimicrob Agents Chemother, 2010).

Experiments:
[1] = system: Human immunodeficiency virus 1; experiment: Antiviral activity against HIV1 isolate 160 harboring reverse transcriptase S68G/V75(I/T)/F77L/Y115F/F116Y /Q151M mutant gene by phenosense assay; type: functional, organism-based; conditions: Human immunodeficiency virus 1, isolate 160
How it was run: (§1)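 Recombinant-virus PhenoSense HIV assay run on a panel of 30 NRTI-resistant HIV-1 mutants and two wild-type viruses. Each virus is tested across increasing drug concentrations to give an inhibition curve and EC50. Fold change is the test recombinant EC50 divided by the EC50 of the drug-sensitive wild-type reference virus.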

[2] = system: Human immunodeficiency virus 1; experiment: Antiviral activity against HIV1 isolate 200 harboring reverse transcriptase M41L/L210W/T215Y mutant gene by phenosense assay relative to wild type; type: functional; how it was run: as §1
[3] = system: Human immunodeficiency virus 1; experiment: Antiviral activity against HIV1 isolate 162 harboring reverse transcriptase A62V/V75I/F77L/Y115F/F116Y/Q151M/M184V mutant gene by phenosense assay; type: functional, organism-based; conditions: Human immunodeficiency virus 1, isolate 162; how it was run: as §1
[4] = system: Human immunodeficiency virus 1; experiment: Antiviral activity against HIV1 isolate 071 harboring reverse transcriptase 65R/S68N/184V mutant gene by phenosense assay; type: functional, organism-based; conditions: Human immunodeficiency virus 1, isolate 071; how it was run: as §1
[5] = system: Human immunodeficiency virus 1; experiment: Antiviral activity against HIV1 isolate 166 harboring reverse transcriptase L74V mutant gene obtained as site-directed mutant of NL4-3 by phenosense assay; type: functional, organism-based; conditions: Human immunodeficiency virus 1, isolate 166; how it was run: as §1
[6] = system: Human immunodeficiency virus 1; experiment: Antiviral activity against HIV1 isolate 166 harboring reverse transcriptase L74V mutant gene obtained as site-directed mutant of NL4-3 by phenosense assay relative to wild type; type: functional; how it was run: as §1
[7] = system: Human immunodeficiency virus 1; experiment: Antiviral activity against HIV1 isolate 217 harboring reverse transcriptase D67N/K70E/M184V mutant gene by phenosense assay; type: functional, organism-based; conditions: Human immunodeficiency virus 1, isolate 217
How it was run: (§2)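 PhenoSense HIV recombinant virus assay: patient-derived HIV-1 with major NRTI resistance mutations tested against increasing drug concentrations to give inhibition curves. EC50 is the concentration giving 50% inhibition. Fold change is the test recombinant EC50 divided by the EC50 of a drug-sensitive wild-type reference virus. Panel of 30 NRTI-resistant isolates plus two wild-type viruses.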

[8] = system: Human immunodeficiency virus 1; experiment: Antiviral activity against HIV1 isolate 185 harboring reverse transcriptase T215Y mutant gene by phenosense assay; type: functional, organism-based; conditions: Human immunodeficiency virus 1, isolate 185; how it was run: as §1
[9] = system: Human immunodeficiency virus 1; experiment: Antiviral activity against HIV1 isolate 212 harboring reverse transcriptase L210W/T215Y mutant gene by phenosense assay; type: functional, organism-based; conditions: Human immunodeficiency virus 1, isolate 212; how it was run: as §2
[10] = system: Human immunodeficiency virus 1; experiment: Antiviral activity against HIV1 isolate 157 harboring reverse transcriptase L74V/M184V mutant gene by phenosense assay; type: functional, organism-based; conditions: Human immunodeficiency virus 1, isolate 157; how it was run: as §1
[11] = system: Human immunodeficiency virus 1; experiment: Antiviral activity against HIV1 isolate 061 harboring reverse transcriptase M41L/D67N/K70R/M184V/L210W/T215Y/K219E mutant gene by phenosense assay relative to wild type; type: functional; how it was run: as §1
[12] = system: Human immunodeficiency virus 1; experiment: Antiviral activity against HIV1 isolate 153 harboring reverse transcriptase L74V mutant gene by phenosense assay; type: functional, organism-based; conditions: Human immunodeficiency virus 1, isolate 153; how it was run: as §1
[13] = system: Human immunodeficiency virus 1; experiment: Antiviral activity against HIV1 isolate 071 harboring reverse transcriptase 65R/S68N/184V mutant gene by phenosense assay relative to wild type; type: functional; how it was run: as §1
[14] = system: Human immunodeficiency virus 1; experiment: Antiviral activity against HIV1 isolate 056 expressing wild type reverse transcriptase gene by phenosense assay; type: functional, organism-based; conditions: Human immunodeficiency virus 1, isolate 056
How it was run: (§3)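 In the PhenoSense recombinant virus assay, virus was tested against increasing drug concentrations. EC50 came from the inhibition curve and was compared with a drug-sensitive reference virus.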

[15] = system: Human immunodeficiency virus 1; experiment: Antiviral activity against HIV1 isolate 204 harboring reverse transcriptase M41L/L210W/T215Y/M184V mutant gene by phenosense assay relative to wild type; type: functional; how it was run: as §2
[16] = system: Human immunodeficiency virus 1; experiment: Antiviral activity against HIV1 isolate 201 harboring reverse transcriptase M41L/L210W/T215Y mutant gene by phenosense assay; type: functional, organism-based; conditions: Human immunodeficiency virus 1, isolate 201; how it was run: as §1
[17] = system: Human immunodeficiency virus 1; experiment: Antiviral activity against HIV1 isolate 194 harboring reverse transcriptase M41L/T215Y/M184V mutant gene by phenosense assay relative to wild type; type: functional; how it was run: as §1
[18] = system: Human immunodeficiency virus 1; experiment: Antiviral activity against HIV1 isolate 212 harboring reverse transcriptase L210W/T215Y mutant gene by phenosense assay relative to wild type; type: functional; how it was run: as §2
[19] = system: Human immunodeficiency virus 1; experiment: Antiviral activity against HIV1 isolate 063 harboring reverse transcriptase M41L/D67N/K70R/M184V/L210W/T215Y/K219E mutant gene by phenosense assay; type: functional, organism-based; conditions: Human immunodeficiency virus 1, isolate 063; how it was run: as §1
[20] = system: Human immunodeficiency virus 1; experiment: Antiviral activity against HIV1 isolate 192 harboring reverse transcriptase M41L/T215Y mutant gene by phenosense assay relative to wild type; type: functional; how it was run: as §1
[21] = system: Human immunodeficiency virus 1; experiment: Antiviral activity against HIV1 isolate 180 harboring reverse transcriptase K65R mutant gene obtained as site-directed mutant of NL4-3 by phenosense assay; type: functional, organism-based; conditions: Human immunodeficiency virus 1, isolate 180; how it was run: as §1
[22] = system: Human immunodeficiency virus 1; experiment: Antiviral activity against HIV1 isolate 188 harboring reverse transcriptase T215Y/M184V mutant gene by phenosense assay; type: functional, organism-based; conditions: Human immunodeficiency virus 1, isolate 188; how it was run: as §1
[23] = system: Human immunodeficiency virus 1; experiment: Antiviral activity against HIV1 isolate 211 harboring reverse transcriptase D67N/K70R/T215F/K219E/M184V mutant gene by phenosense assay; type: functional, organism-based; conditions: Human immunodeficiency virus 1, isolate 211; how it was run: as §2
[24] = system: Human immunodeficiency virus 1; experiment: Antiviral activity against HIV1 isolate 057 expressing wild type reverse transcriptase gene by phenosense assay; type: functional, organism-based; conditions: Human immunodeficiency virus 1, isolate 057; how it was run: as §3
[25] = system: Human immunodeficiency virus 1; experiment: Antiviral activity against HIV1 isolate 067 harboring reverse transcriptase A62V/D67G/T69SVG/V75I/T215I mutant gene by phenosense assay relative to wild type; type: functional; how it was run: as §1
[26] = system: Human immunodeficiency virus 1; experiment: Antiviral activity against HIV1 isolate 153 harboring reverse transcriptase L74V mutant gene by phenosense assay relative to wild type; type: functional; how it was run: as §1
[27] = system: Human immunodeficiency virus 1; experiment: Antiviral activity against HIV1 71361-1 harboring reverse transcriptase 65R mutant gene infected in human PBMC by ELISA; type: functional, organism-based; conditions: Human immunodeficiency virus 1, 71361-1
How it was run: (§4)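 Fresh PBMCs pooled from at least two HIV- and HBV-seronegative donors, stimulated with PHA 4 μg/ml for 48–72 h and kept in rhIL-2 20 U/ml. Seeded at 5 × 10^4 cells/well and infected with RT-mutant HIV-1 clones at MOI ~0.1. Nine compound concentrations, triplicate wells, 7-day incubation. EC50 reported as mean ± SD of one to three independent experiments.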

[28] = system: Human immunodeficiency virus 1; experiment: Antiviral activity against HIV1 8415-2 harboring reverse transcriptase 65R/184V mutant gene infected in human PBMC by ELISA; type: functional, organism-based; conditions: Human immunodeficiency virus 1, 8415-2; how it was run: as §4
[29] = system: Human immunodeficiency virus 1; experiment: Antiviral activity against HIV1 7303-3 harboring reverse transcriptase 41L/44D/67N/69D/118I/210W/215Y mutant gene infected in human PBMC by ELISA; type: functional, organism-based; conditions: Human immunodeficiency virus 1, 7303-3; how it was run: as §4
[30] = system: Human immunodeficiency virus 1; experiment: Antiviral activity against HIV1 NL 4-3 expressing wild type reverse transcriptase infected in human PBMC by ELISA; type: functional, organism-based; conditions: Human immunodeficiency virus 1, NL 4-3
How it was run: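 Fresh donor PBMCs, HIV- and HBV-seronegative, were stimulated with 4 μg/ml PHA for 48 to 72 h and kept on 20 U/ml rhIL-2. Cells pooled from at least two donors were seeded at 5 × 10^4 per well and infected at MOI ~0.1. Nine compound concentrations were run in triplicate wells for 7 days.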

[31] = system: Human immunodeficiency virus 1; experiment: Antiviral activity against HIV1 52534-2 harboring reverse transcriptase 41L//74V/210W/215Y/184V/69SSS mutant gene infected in human PBMC by ELISA; type: functional, organism-based; conditions: Human immunodeficiency virus 1, 52534-2; how it was run: as §4

O=c1[nH]cnc2c1ncn2[C@H]1CC[C@@H](CO)O1 [DIDANOSINE]
EC50 [1]: 63000 nM
fold change (FC) [2]: 1.4
EC50 [3]: 58000 nM
EC50 [4]: 14000 nM
EC50 [5]: 8100 nM
fold change (FC) [6]: 1.5
EC50 [7]: 7300 nM
EC50 [8]: 6300 nM
EC50 [9]: 5500 nM
EC50 [10]: 11000 nM
fold change (FC) [11]: 2.1
EC50 [12]: 8900 nM
fold change (FC) [13]: 2.6
EC50 [14]: 5500 nM
fold change (FC) [15]: 1.6
EC50 [16]: 5900 nM
fold change (FC) [17]: 1.8
fold change (FC) [18]: 1
EC50 [19]: 11000 nM
fold change (FC) [20]: 1.1
EC50 [21]: 11000 nM
EC50 [22]: 7900 nM
EC50 [23]: 8700 nM
EC50 [24]: 5600 nM
fold change (FC) [25]: 4
fold change (FC) [26]: 1.6

Cc1cn([C@H]2C[C@H](N=[N+]=[N-])[C@@H](CO)O2)c(=O)[nH]c1=O [ZIDOVUDINE]
EC50 [27]: 2.7 nM
EC50 [1]: 2500 nM
fold change (FC) [2]: 100
EC50 [3]: 4200 nM
EC50 [4]: 11 nM
EC50 [28]: 1.8 nM
EC50 [29]: 3000 nM
EC50 [5]: 14 nM
fold change (FC) [6]: 0.5
EC50 [7]: 4 nM
EC50 [30]: 0.53 nM
EC50 [8]: 1000 nM
EC50 [9]: 210 nM
EC50 [10]: 6 nM
fold change (FC) [11]: 58
EC50 [12]: 11 nM
fold change (FC) [13]: 0.41
fold change (FC) [15]: 3.9
EC50 [16]: 2700 nM
fold change (FC) [17]: 6.5
fold change (FC) [18]: 7.6
EC50 [19]: 1600 nM
fold change (FC) [20]: 20
EC50 [21]: 14 nM
EC50 [22]: 71 nM
EC50 [23]: 190 nM
EC50 [24]: 17 nM
fold change (FC) [25]: >920
fold change (FC) [26]: 0.41
EC50 [31]: 350 nM

Cc1cn([C@H]2C=C[C@@H](CO)O2)c(=O)[nH]c1=O [STAVUDINE]
EC50 [1]: 5500 nM
fold change (FC) [2]: 2.1
EC50 [3]: 4200 nM
EC50 [4]: 590 nM
EC50 [5]: 630 nM
fold change (FC) [6]: 1.1
EC50 [7]: 420 nM
EC50 [8]: 830 nM
EC50 [9]: 940 nM
EC50 [10]: 420 nM
fold change (FC) [11]: 2.6
EC50 [12]: 600 nM
fold change (FC) [13]: 0.99
EC50 [14]: 510 nM
fold change (FC) [15]: 1.8
EC50 [16]: 1100 nM
fold change (FC) [17]: 1.5
fold change (FC) [18]: 1.6
EC50 [19]: 1400 nM
fold change (FC) [20]: 1.4
EC50 [21]: 830 nM
EC50 [22]: 650 nM
EC50 [23]: 790 nM
EC50 [24]: 480 nM
fold change (FC) [25]: 11
fold change (FC) [26]: 1
